In ChEMBL document CHEMBL1781992, “A novel monocarbonyl analogue of curcumin, (1E,4E)-1,5-bis(2,3-dimethoxyphenyl)penta-1,4-dien-3-one, induced cancer cell H460 apoptosis via activation of endoplasmic reticulum stress signaling pathway” (J Med Chem, 2011):
The source made the active and inactive calls. The calls are words filed in the database; no cut-off is given here.

What was measured:
NCI-H460 [1] = experiment: Cytotoxicity against human NCI-H460 cells assessed as reduction of cell survival after 24 hrs by CellTiter-Glo analysis; type: functional, cell-based
Procedure, shortened: (§1)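 H460 cells (5 × 10^3/well) seeded overnight, then given fresh medium containing compound from DMSO stock (final 5, 10, 20 μM; 2.5–30 μM in the figure) for 24 h. Viability measured with CellTiter-Glo and expressed as percent of vehicle-treated cells; Student's t test.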

[2] = target: Transcription factor Jun (Homo sapiens) (UniProt P05412); experiment: Induction of c-Jun phosphorylation in human NCI-H460 cells at 20 uM after 3 hrs by Western blot analysis; type: cell-based
Procedure, shortened: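 H460 cells cultured in RPMI 1640 with 5% heat-inactivated FBS at 37 C, 10% CO2; exposed to 20 μM for a time course. Lysed at 0 C in Tris-HCl pH 7.4 buffer with NP40, SDS, and protease/phosphatase inhibitors. Phospho-c-Jun detected by Western blot with chemiluminescence, actin as loading control; band density quantified.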

NCI-H460 [3] = experiment: Induction of apoptosis in human NCI-H460 cells assessed as non-viable necrotic cells at 20 uM after 6 hrs by annexinV-propidium iodide staining based flow cytometric analysis relative to control; type: functional
Procedure, shortened: (§2)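 H460 cells plated for 6 h, then treated with 5, 10 or 20 μM. Cells washed, trypsin-EDTA detached and resuspended in PBS, then stained with annexin V and propidium iodide plus RNase and 0.1% Triton X-100 for 30 min at 37 °C before flow cytometry. Figure legend gives 6 h incubation.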

NCI-H460 [4] = experiment: Cytotoxicity against human NCI-H460 cells after 72 hrs by MTT assay; type: functional, cell-based; details: NCI-H460, 72 h
Procedure, shortened: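 H460 cells grown in RPMI 1640 with 5% FBS at 37 °C, 10% CO2, treated 24 h after seeding. Compounds in DMSO diluted into medium at final 100, 33.3, 11.1 and 3.7 μg/mL for 72 h. MTT (5 mg/mL in 0.9% NaCl) added for 3 h, formazan dissolved in DMSO and read at 570 nm; IC50 derived.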

NCI-H460 [5] = experiment: Induction of apoptosis in human NCI-H460 cells assessed as early apoptotic cells at 20 uM after 6 hrs by annexinV-propidium iodide staining based flow cytometric analysis relative to control; type: functional; procedure, shortened: as §2
NCI-H460 [6] = experiment: Induction of GRP78 mRNA expression in human NCI-H460 cells at 5 to 20 uM after 3 hrs by real time quantitative PCR analysis; type: functional, cell-based
Procedure, shortened: (§3)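 H460 cells treated across a concentration range for 3 h. GRP78 mRNA quantified by RT-qPCR, normalized to β-actin and expressed as percent of vehicle.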

NCI-H460 [7] = experiment: Induction of GRP78 mRNA expression in human NCI-H460 cells after 3 hrs by real time quantitative PCR analysis; type: functional, cell-based; procedure, shortened: as §3
NCI-H460 [8] = experiment: Induction of apoptosis in human NCI-H460 cells assessed as viable cells at 20 uM after 6 hrs by annexinV-propidium iodide staining based flow cytometric analysis relative to control; type: functional; details: NCI-H460, 6 h, read-out: Activity; procedure, shortened: as §2
NCI-H460 [9] = experiment: Increase in p53 expression in human NCI-H460 cells at 20 uM by Western blot analysis; type: functional, cell-based; details: TDE = time-dependent effect
Procedure, shortened: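 H460 cells exposed to 20 μM for varying times, or to a range of concentrations for 12 h. Lysates made in Tris-HCl pH 7.4/NaCl/NP40/SDS buffer with protease and phosphatase inhibitors, then probed for p53 by Western blot with chemiluminescent detection; bands quantified by densitometry.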

NCI-H460 [10] = experiment: Antitumor activity against human NCI-H460 cells xenografted in nude Balb/cA mouse assessed as decrease in tumor volume at 50 mg/kg, ip qd for 20 days measured on day 22 relative to control; type: functional; design: scale not given: the % may be the effect or the level left; details: route intraperitoneal
Procedure, shortened: (§4)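 BALB/cA nu/nu female athymic mice bearing sc right-flank xenografts (3 × 10^6 H460 cells in PBS); once-daily ip dosing began on day 10, when tumors reached 100–300 mm3. Water-soluble liposome preparation in PBS at 10 or 50 mg/kg; controls received liposome vehicle in PBS. Volume = lw²/2; T/C read on day 22. Seven mice per group, mean ± SD; Student's t test.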

NCI-H460 [11] = experiment: Induction of apoptosis in human NCI-H460 cells assessed as late apoptotic cells at 10 uM after 6 hrs by annexinV-propidium iodide staining based flow cytometric analysis relative to control; type: functional; procedure, shortened: as §2
NCI-H460 [12] = experiment: Cytotoxicity against human NCI-H460 cells assessed as reduction of cell viability at 5 to 30 uM after 24 hrs by CellTiter-Glo analysis; type: functional, cell-based; procedure, shortened: as §1
NCI-H460 [13] = experiment: Cytotoxicity against human NCI-H460 cells assessed as cell viability at 20 uM after 24 hrs by CellTiter-Glo analysis; type: functional; details: NCI-H460, 24 h, read-out: Activity; procedure, shortened: as §1
[14] = target: Transcription factor Jun (Homo sapiens) (UniProt P05412); experiment: Induction of c-Jun phosphorylation in human NCI-H460 cells at 20 uM by Western blot analysis; type: cell-based; details: TDE = time-dependent effect
Procedure, shortened: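 H460 cells in RPMI 1640 with 5% FBS, treated at 20 μM for 12 h. Lysates in Tris-HCl pH 7.4, NP40, SDS buffer with protease/phosphatase inhibitors. p-c-Jun examined by Western blot with HRP secondary and chemiluminescence, actin as equal-loading control.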

NCI-H460 [15] = experiment: Cytotoxicity against human NCI-H460 cells transfected with lentivirus carrying CHOP siRNA assessed as reduction of cell viability at 10 uM after 24 hrs by CellTiter-Glo analysis; type: functional, cell-based
Procedure, shortened: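 H460 cells infected with lentivirus carrying CHOP siRNA or nonspecific siRNA; 48 h later treated with 10 μM for 24 h. Survival measured with CellTiter-Glo as percent of nontransfected DMSO-treated cells.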

NCI-H460 [16] = experiment: Cytotoxicity against human NCI-H460 cells assessed as reduction of cell viability at 5 to 20 uM after 24 hrs by CellTiter-Glo analysis; type: functional, cell-based; procedure, shortened: as §1
Mus musculus = experiment: Toxicity in ICR mouse assessed as body weight change at 400 to 800 mg/kg; type: organism-based; design: dose 400-800 mg/kg; details: in vivo
NCI-H460 [17] = experiment: Induction of CHOP mRNA expression in human NCI-H460 cells after 6 hrs by real time quantitative PCR analysis; type: functional, cell-based
Procedure, shortened: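 H460 cells exposed to a concentration range for 6 or 12 h. CHOP mRNA measured by RT-PCR/qPCR and normalized to β-actin.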

NCI-H460 [18] = experiment: Antitumor activity against human NCI-H460 cells xenografted in ip dosed nude Balb/cA mouse assessed as decrease in tumor volume administered qd for 20 days; type: functional, organism-based; procedure, shortened: as §4
NCI-H460 [19] = experiment: Induction of apoptosis in human NCI-H460 cells at 20 uM after 6 hrs by flow cytometric analysis; type: functional; procedure, shortened: as §2
NCI-H460 [20] = experiment: Induction of apoptosis in human NCI-H460 cells assessed as early apoptotic cells at 5 uM after 6 hrs by annexinV-propidium iodide staining based flow cytometric analysis relative to control; type: functional; procedure, shortened: as §2
NCI-H460 [21] = experiment: Induction of XBP-1 protein level in human NCI-H460 cells at 20 uM after 6 hrs by Western blot analysis
NCI-H460 [22] = experiment: Induction of ATF-4 protein level in human NCI-H460 cells at 20 uM after 6 hrs by Western blot analysis

Sequence of Transcription factor Jun (Homo sapiens) (P05412 whole entry): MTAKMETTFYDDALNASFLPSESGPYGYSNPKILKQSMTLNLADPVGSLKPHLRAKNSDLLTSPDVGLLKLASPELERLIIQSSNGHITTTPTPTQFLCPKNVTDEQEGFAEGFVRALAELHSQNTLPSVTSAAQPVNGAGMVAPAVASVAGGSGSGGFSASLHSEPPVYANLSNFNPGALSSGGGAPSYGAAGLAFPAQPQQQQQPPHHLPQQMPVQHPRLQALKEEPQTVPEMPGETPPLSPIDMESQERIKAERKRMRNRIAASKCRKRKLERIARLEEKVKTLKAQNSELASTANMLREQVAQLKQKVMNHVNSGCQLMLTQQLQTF

With `COc1cccc(/C=C/C(=O)/C=C/c2cccc(OC)c2OC)c1OC` the Activity (NCI-H460 [1]) was “Dose-dependent effect”, the Activity [2] was “Active” and the Activity (NCI-H460 [3]) was 1.48%. For the same compound, the IC50 (NCI-H460 [4]) was 6.74 µM, the Activity (NCI-H460 [5]) was 29.68% and the Activity (NCI-H460 [6]) was “Active”. The Activity (NCI-H460 [7]) was “Dose-dependent effect”, the viability at 20 µM (NCI-H460 [8]) was 57.3% and the Activity (NCI-H460 [9]) was “tde”. For the same compound, the Activity (NCI-H460 [10]) was 46.5%, the Activity (NCI-H460 [11]) was 3.3% and the Activity (NCI-H460 [12]) was “Active”. The viability at 20 µM (NCI-H460 [13]) was 16%, the Activity [14] was “tde” and the Activity (NCI-H460 [15]) was “inactive”. The Activity (NCI-H460 [16]) was “Active”, the Activity (Mus musculus) was “Non-toxic” and the Activity (NCI-H460 [17]) was “Dose-dependent effect”. The Activity (NCI-H460 [18]) was “Dose-dependent effect”, the Activity (NCI-H460 [19]) was 29.63% and the Activity (NCI-H460 [20]) was 7.44%. For the same compound, the Activity (NCI-H460 [21]) was “Active” and the Activity (NCI-H460 [22]) was “Active”.
